Results collected from several papers.

Nc1ncc(-c2nc(N3CCOCC3)nc(N3CCOCC3)n2)c(C(F)F)n1 — remaining binding (Cyclin-dependent kinase 3 (CDK3, Homo sapiens, UniProt Q00526); binding, competition with immobilised ligand; 10 µM): 88%
C#Cc1n[nH]c2c(-c3cn(C(C)c4ccccn4)c(=O)[nH]c3=O)cc(F)cc12 (stereo not shown) — inhibition (Insulin receptor (INSR, Homo sapiens, UniProt P06213); enzyme activity, inhibitor; 1 µM): 8.5%
c1ccc(C(NCCNC(c2ccccc2)c2ccccc2)c2ccccc2)cc1 — inhibition (Collagenase 3 (MMP13, Homo sapiens, UniProt P45452); enzyme activity, inhibitor; 10 µM): -10%
CC1CCCN(c2ncc(Cl)c(Nc3ccc4c(c3)n(CCC(C)(C)O)c(=O)n4C)n2)C1 (stereo not shown) — Dmax (B-cell lymphoma 6 protein (BCL6, Homo sapiens, UniProt P41182); protein level, degrader; SU-DHL-4): 85%
COc1ncccc1-c1cnn2ccc(N3CCN(C(=O)OC(C)C)CC3)nc12 — remaining binding (Serine/threonine-protein kinase SBK1 (SBK1, Homo sapiens, UniProt Q52WX2); binding, competition with immobilised ligand; 1 µM): 84%
C=C=CCN — kinact/KI (Primary amine oxidase, liver isozyme (Bos taurus, UniProt Q29437); enzyme activity, inhibitor, fluorescence): 9220 M⁻¹ s⁻¹
CCN(CC)CCCC[C@H](NC(=O)[C@H](CC(C)C)NC(=O)[C@H](C)NC(=O)[C@H](Cc1ccccc1)NC(=O)c1ccc(C(C)(C)C)cc1)C(=O)N[C@@H](CO)C(=O)OC — ΔTm (Protein polybromo-1, bromodomain (PBRM1, Homo sapiens, UniProt Q86U86); thermal stability, DSF; 25 µM): -0.15 °C
O=c1ccc2ccc3occc3c2o1 — activity vs control (Aldehyde dehydrogenase, mitochondrial (ALDH2, Homo sapiens, UniProt P05091); enzyme activity, inhibitor, absorbance; 10 µM): 95.2%
Cc1nn(C)cc1-c1nc2c(N3CCN(Cc4ccc(Cl)cc4)CC3)c(Cl)cnc2[nH]1 — remaining binding (Tyrosine-protein kinase Tec (TEC, Homo sapiens, UniProt P42680); binding, competition with immobilised ligand; 1 µM): 100%
CC[C@]1(O)C[C@H]2CN(CCc3c([nH]c4ccccc34)[C@@](C(=O)OC)(c3cc4c(cc3OC)N(C=O)[C@H]3[C@@](O)(C(=O)OC)[C@H](OC(C)=O)[C@]5(CC)C=CCN6CC[C@]43[C@@H]65)C2)C1 — remaining activity (Organic cation/carnitine transporter 2 (SLC22A5, Homo sapiens, UniProt O76082); transporter uptake, inhibitor; HEK293; 100 µM): 33.6%
